Test results from ChEMBL document CHEMBL1146581, “Induction of apoptosis by xanthones from mangosteen in human leukemia cell lines” (J Nat Prod, 2003).
The source made the active and inactive calls. No cut-off for these calls is given here.

Key:
[1] = test system: HL-60; assay: Cytotoxicity against human HL60 cells assessed as cell viability after 72 hrs by Trypan blue exclusion test; type: functional, cell-based; details: HL-60, 72 h
How it was run: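 HL60 (RIKEN Cell Bank) in RPMI-1640 with 10% heat-inactivated FBS, seeded at 1 × 10^5/mL. Exposed for 72 h to 5–40 µM compound added in DMSO (final 0.1% v/v). Viable cells counted by trypan blue dye exclusion. IC50 read from concentration–growth curves. Means ± SD of three experiments.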

[2] = test system: K562; assay: Cytotoxicity against human K562 cells assessed as cell viability at 10 uM after 72 hrs by Trypan blue exclusion test; type: functional, cell-based
How it was run: (§1)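 Leukemia lines (RIKEN Cell Bank) grown in RPMI-1640 with 10% heat-inactivated FBS. Growth curves were followed at 1, 2, 5 and 10 µM compound delivered in DMSO (final 0.1% v/v), with untreated controls. Viable cell number counted by trypan blue dye exclusion in a counting chamber.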

[3] = test system: NB-4; assay: Cytotoxicity against human NB4 cells assessed as cell viability at 10 uM after 72 hrs by Trypan blue exclusion test; type: functional, cell-based; how it was run: as §1
[4] = test system: U-937; assay: Cytotoxicity against human U937 cells assessed as cell viability at 10 uM after 72 hrs by Trypan blue exclusion test; type: functional, cell-based; how it was run: as §1
[5] = test system: K562; assay: Cytotoxicity against human K562 cells assessed as cell viability at 5 uM after 72 hrs by Trypan blue exclusion test; type: functional, cell-based; how it was run: as §1
[6] = test system: NB-4; assay: Cytotoxicity against human NB4 cells assessed as cell viability at 5 uM after 72 hrs by Trypan blue exclusion test; type: functional, cell-based; how it was run: as §1
[7] = test system: U-937; assay: Cytotoxicity against human U937 cells assessed as cell viability at 5 uM after 72 hrs by Trypan blue exclusion test; type: functional, cell-based; how it was run: as §1
[8] = test system: PBMC; assay: Cytotoxicity against concanavalin A-stimulated human PBMC cells at 10 uM after 72 hrs by Trypan blue exclusion test; type: cell-based
How it was run: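 Lymphocytes from healthy donors in RPMI-1640 with 10% heat-inactivated FBS, stimulated with concanavalin-A (75 µg/mL) for 48 h, then exposed to compound in DMSO (final 0.1% v/v). Viable cells counted by trypan blue dye exclusion in a counting chamber.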

[9] = test system: HL-60; assay: Induction of apoptosis in human HL60 cells assessed as nuclear condensation and fragmentation at 10 uM after 24 hrs using Hoechst stain by fluorescence microscopy; type: functional, cell-based
How it was run: (§2)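 Cells treated 24 h at 10 µM. Hoechst 33342 was added to the medium at 5 µg/mL for 30 min. Cells were then washed in PBS and nuclear condensation/fragmentation was scored by fluorescence microscopy (×400).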

[10] = test system: K562; assay: Induction of apoptosis in human K562 cells assessed as nuclear condensation and fragmentation at 10 uM after 24 hrs using Hoechst stain by fluorescence microscopy; type: functional, cell-based; how it was run: as §2
[11] = test system: NB-4; assay: Induction of apoptosis in human NB4 cells assessed as nuclear condensation and fragmentation at 10 uM after 24 hrs using Hoechst stain by fluorescence microscopy; type: functional, cell-based; how it was run: as §2
[12] = test system: U-937; assay: Induction of apoptosis in human U937 cells assessed as nuclear condensation and fragmentation at 10 uM after 24 hrs using Hoechst stain by fluorescence microscopy; type: functional, cell-based; how it was run: as §2
[13] = test system: HL-60; assay: Induction of apoptosis in human HL60 cells assessed as DNA ladder formation at 10 uM after 24 hrs by agarose gel electrophoresis; type: functional, cell-based
[14] = test system: K562; assay: Induction of apoptosis in human K562 cells assessed as DNA ladder formation at 10 uM after 24 hrs by agarose gel electrophoresis; type: functional, cell-based
[15] = test system: NB-4; assay: Induction of apoptosis in human NB4 cells assessed as DNA ladder formation at 10 uM after 24 hrs by agarose gel electrophoresis; type: functional, cell-based
[16] = test system: U-937; assay: Induction of apoptosis in human U937 cells assessed as DNA ladder formation at 10 uM after 24 hrs by agarose gel electrophoresis; type: functional, cell-based
[17] = test system: HL-60; assay: Induction of apoptosis in human HL60 cells assessed as caspase 3 activation at 10 uM by Western blot; type: functional, cell-based
How it was run: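 HL60 treated with 10 µM over a time course. Lysis was in Tris pH 7.4/NP-40/deoxycholate/SDS buffer with protease inhibitors, 30 min on ice. 10 µg protein was run on a 5–20% SDS gradient gel and blotted to PVDF. The blot was probed overnight at 4 °C with rabbit anti-caspase-3, then HRP anti-rabbit, and detected by ECL. Pro (32 kD) and active (19/17 kD) forms were read.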

CC(C)=CCc1c(O)cc2oc3cc(O)c(O)c(CC=C(C)C)c3c(=O)c2c1O
IC50 [1]: 6.1 µM

COc1cc2oc3cc(O)c(OC)c(CC=C(C)C)c3c(=O)c2c(O)c1CC=C(C)C
IC50 [1]: 7.6 µM

COc1cc2oc3ccc(O)cc3c(=O)c2c(O)c1CC=C(C)C
IC50 [1]: 23.6 µM

CC(C)=CCc1c(O)cc2oc3c(CC=C(C)C)c(O)c(O)c(CC=C(C)C)c3c(=O)c2c1O [GARCINONE E]
IC50 [1]: 15 µM

CC(C)=CCC/C(C)=C/Cc1c(O)cc2oc3c(O)cccc3c(=O)c2c1O [MANGOSTINONE]
IC50 [1]: 19 µM

COc1c(O)cc2oc3cc(O)c(CC=C(C)C)c(O)c3c(=O)c2c1CC=C(C)C [MANGOSTIN]
IC50 [1]: 6.8 µM | Activity [2]: Active | Activity [3]: Active | Activity [4]: Active | Activity [5]: Active | Activity [6]: Active | Activity [7]: Active | Activity [8]: Non-toxic | Activity [9]: Active | Activity [10]: Active | Activity [11]: Active | Activity [12]: Active | Activity [13]: Active | Activity [14]: Active | Activity [15]: Active | Activity [16]: Active | Activity [17]: Active
